Laboratory results from article PMC8994735 (Targeted Oncology, 2021).
Read-outs that look alike come from different tables or passages of the source.

System: East Asian patients with advanced nonhematologic malignancies
Format: in vivo, human
Method in brief: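 AEs were graded by NCI CTCAE v4.03 in all patients receiving ≥ 1 oral dose, given once daily or once weekly in 28-day cycles for up to 12 months. Follow-up lasted 30 days after the last dose. Entry required ECOG 0–1, fasting glucose ≤ 130 mg/dL and triglycerides ≤ 300 mg/dL. Summaries were descriptive.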

[1] = QW dose escalation 20 mg (n = 3)
[2] = QW dose escalation 30 mg (n = 3)

CC(C)n1nc(-c2ccc3oc(N)nc3c2)c2c(N)ncnc21 [sapanisertib]
50%: Treatment-related AE hyperglycemia (QW arm)
3 (11) n (%): AE by preferred term: Diarrhea (Total n = 28) | AE by preferred term: Erythema (Total n = 28) | AE by preferred term: Headache (Total n = 28) | AE by preferred term: Urticaria (Total n = 28) | Grade ≥ 3 AE: Gamma-glutamyltransferase increased (Total n = 28) | Grade ≥ 3 AE: Lymphocyte count decreased (Total n = 28)
8 (29) n (%): AE by preferred term: Vomiting (Total n = 28)
17 (61) n (%): AE by preferred term: Nausea (Total n = 28)
Four: Discontinued treatment due to AEs (both arms)
3 (100) n (%): Any AE [1] | Any grade ≥ 3 AE [1] | Treatment-related AE [1] | Any AE [2] | Treatment-related AE [2]
6 (100) n (%): AE by preferred term: Nausea (QW dosing n = 6) | Any AE (QW total (n = 6)) | Treatment-related AE (QW total (n = 6))
100%: Treatment-related AE nausea (QW arm) | Patients reporting at least one AE (across all doses)
no on-study deaths: On-study deaths (whole study)
5 (18) n (%): AE by preferred term: Lymphocyte count decreased (Total n = 28) | AE by preferred term: Pyrexia (Total n = 28) | AE by preferred term: Rash maculo-papular (Total n = 28)
2 (7) n (%): AE by preferred term: Blood bilirubin increased (Total n = 28) | AE by preferred term: Erythema multiforme (Total n = 28) | AE by preferred term: Gastrointestinal inflammation (Total n = 28) | AE by preferred term: Hiccups (Total n = 28) | AE by preferred term: Neutrophil count decreased (Total n = 28) | AE by preferred term: Pruritus (Total n = 28) | AE by preferred term: Rash erythematous (Total n = 28) | AE by preferred term: Rash pustular (Total n = 28) | Grade ≥ 3 AE: Aspartate aminotransferase increased (Total n = 28) | Grade ≥ 3 AE: Nausea (Total n = 28) | Grade ≥ 3 AE: Rash maculo-papular (Total n = 28) | Grade ≥ 3 AE: Stomatitis (Total n = 28)
13 (46) n (%): AE by preferred term: Hyperglycemia (Total n = 28)
1 (17) n (%): AE by preferred term: Abdominal pain (QW dosing n = 6) | AE by preferred term: Anemia (QW dosing n = 6) | AE by preferred term: Diarrhea (QW dosing n = 6) | AE by preferred term: Erythema (QW dosing n = 6) | AE by preferred term: Headache (QW dosing n = 6) | AE by preferred term: Hypokalemia (QW dosing n = 6) | AE by preferred term: Lymphocyte count decreased (QW dosing n = 6) | AE by preferred term: Platelet count decreased (QW dosing n = 6) | AE by preferred term: Pyrexia (QW dosing n = 6) | Grade ≥ 3 AE: Alanine aminotransferase increased (QW dosing n = 6) | Grade ≥ 3 AE: Aspartate aminotransferase increased (QW dosing n = 6) | Grade ≥ 3 AE: Cholangitis acute (QW dosing n = 6) | Grade ≥ 3 AE: Enteritis (QW dosing n = 6) | Grade ≥ 3 AE: Hyperglycemia (QW dosing n = 6) | Grade ≥ 3 AE: Lymphocyte count decreased (QW dosing n = 6) | Grade ≥ 3 AE: Malignant neoplasm progression (QW dosing n = 6) | AEs resulting in discontinuation (QW total (n = 6)) | Treatment-related SAEs (QW total (n = 6)) | Treatment-related grade ≥ 3 AE (QW total (n = 6))
1 (4) n (%): Grade ≥ 3 AE: Acute myocardial infarction (Total n = 28) | Grade ≥ 3 AE: Alanine aminotransferase increased (Total n = 28) | Grade ≥ 3 AE: Blood creatine phosphokinase increased (Total n = 28) | Grade ≥ 3 AE: Cholangitis acute (Total n = 28) | Grade ≥ 3 AE: Decreased appetite (Total n = 28) | Grade ≥ 3 AE: Diarrhea (Total n = 28) | Grade ≥ 3 AE: Enteritis (Total n = 28) | Grade ≥ 3 AE: Gastrointestinal inflammation (Total n = 28) | Grade ≥ 3 AE: Genital herpes (Total n = 28) | Grade ≥ 3 AE: Gingivitis (Total n = 28) | Grade ≥ 3 AE: Hyperglycemia (Total n = 28) | Grade ≥ 3 AE: Jaundice cholestatic (Total n = 28) | Grade ≥ 3 AE: Malignant neoplasm progression (Total n = 28) | Grade ≥ 3 AE: Neutrophil count decreased (Total n = 28) | Grade ≥ 3 AE: Platelet count decreased (Total n = 28) | Grade ≥ 3 AE: Post herpetic neuralgia (Total n = 28) | Grade ≥ 3 AE: Pruritus (Total n = 28) | Grade ≥ 3 AE: Rash pustular (Total n = 28) | Grade ≥ 3 AE: Renal impairment (Total n = 28) | Grade ≥ 3 AE: Sepsis (Total n = 28) | Grade ≥ 3 AE: Urticaria (Total n = 28) | Grade ≥ 3 AE: White blood cell count decreased (Total n = 28)
2 (33) n (%): AE by preferred term: Blood bilirubin increased (QW dosing n = 6) | AE by preferred term: Fatigue (QW dosing n = 6) | AE by preferred term: Gamma-glutamyltransferase increased (QW dosing n = 6) | AE by preferred term: Hiccups (QW dosing n = 6) | AE by preferred term: Stomatitis (QW dosing n = 6) | Grade ≥ 3 AE: Gamma-glutamyltransferase increased (QW dosing n = 6)
2 (67) n (%): AEs resulting in dose interruption [1] | SAEs [1]
16 (57) n (%): AE by preferred term: Stomatitis (Total n = 28)
18 (64) n (%): Patients with ≥ 1 grade 3 or higher AE (Total n = 28)
14 (50) n (%): AE by preferred term: Decreased appetite (Total n = 28)
6 (21) n (%): AE by preferred term: Anemia (Total n = 28)
9 (32) n (%): AE by preferred term: Aspartate aminotransferase increased (Total n = 28) | AE by preferred term: Fatigue (Total n = 28)
3 (50) n (%): AE by preferred term: Alanine aminotransferase increased (QW dosing n = 6) | AE by preferred term: Aspartate aminotransferase increased (QW dosing n = 6) | AE by preferred term: Decreased appetite (QW dosing n = 6) | AE by preferred term: Vomiting (QW dosing n = 6) | AE by preferred term: Weight decreased (QW dosing n = 6) | AEs resulting in dose interruption (QW total (n = 6)) | SAEs (QW total (n = 6))
4 (14) n (%): AE by preferred term: Abdominal pain (Total n = 28) | AE by preferred term: Blood alkaline phosphatase increased (Total n = 28) | AE by preferred term: Constipation (Total n = 28) | AE by preferred term: Gamma-glutamyltransferase increased (Total n = 28) | AE by preferred term: Hypokalemia (Total n = 28) | AE by preferred term: White blood cell count decreased (Total n = 28)
1 (33) n (%): Treatment-related SAEs [1] | Treatment-related grade ≥ 3 AE [1] | AEs resulting in discontinuation [2] | AEs resulting in dose interruption [2] | Any grade ≥ 3 AE [2] | SAEs [2]
4 (67) n (%): AE by preferred term: Blood alkaline phosphatase increased (QW dosing n = 6) | AE by preferred term: Hyperglycemia (QW dosing n = 6) | Patients with ≥ 1 grade 3 or higher AE (QW dosing n = 6) | Any grade ≥ 3 AE (QW total (n = 6))
7 (25) n (%): AE by preferred term: Alanine aminotransferase increased (Total n = 28) | AE by preferred term: Platelet count decreased (Total n = 28)
10 (36) n (%): AE by preferred term: Weight decreased (Total n = 28)
0 n (%): AEs resulting in discontinuation [1] | AEs resulting in dose reduction [1] | On-study deaths [1] | AEs resulting in dose reduction [2] | On-study deaths [2] | Treatment-related SAEs [2] | Treatment-related grade ≥ 3 AE [2] | AEs resulting in dose reduction (QW total (n = 6)) | On-study deaths (QW total (n = 6))
